L major viab = Leishmania major promastigote growth inhibition, primary screen. Leishmania major promastigotes, resazurin fluorescence viability. inhibition, % at 10 µM. hit rate 9% among 200,000; in the data active = inhibition above about 50%;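 also: promastigotes grown with compound for 44 hours at 28 °C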
PMI act = activators of human PMI, primary screen, biochemical, fluorescence intensity, near-Km mannose 6-phosphate. Mannose-6-phosphate isomerase (Homo sapiens), P34949. purified human PMI, coupled resazurin fluorescence, 20 min; stronger effect = higher value; 1 = vehicle control, 0 substrate-free wells. activation factor at 20 µM. hit rate 0.005% among 190,000;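 active = activation factor of 2 or more at 20 µM, relative to plate controls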
Target sequence (P34949 whole entry, looked up): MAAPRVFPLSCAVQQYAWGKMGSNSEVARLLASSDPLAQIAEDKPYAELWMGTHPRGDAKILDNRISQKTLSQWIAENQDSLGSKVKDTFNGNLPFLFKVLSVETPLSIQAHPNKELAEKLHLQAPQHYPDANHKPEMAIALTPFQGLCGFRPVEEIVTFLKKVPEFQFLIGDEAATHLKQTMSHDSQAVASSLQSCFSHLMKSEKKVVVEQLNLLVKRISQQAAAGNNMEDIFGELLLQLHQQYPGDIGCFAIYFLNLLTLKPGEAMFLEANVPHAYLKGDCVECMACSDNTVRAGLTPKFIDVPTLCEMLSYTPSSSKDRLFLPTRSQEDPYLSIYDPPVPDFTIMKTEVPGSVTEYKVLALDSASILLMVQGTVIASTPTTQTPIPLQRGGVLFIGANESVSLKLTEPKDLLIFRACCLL
PMI act hi M6P = human PMI activators, high substrate, primary screen, biochemical, fluorescence intensity, near-saturating mannose 6-phosphate. coupled PMI enzyme assay, resazurin fluorescence, 20 min; stronger effect = higher value; 1 = untreated enzyme, 0 = substrate-free blank. activation factor at 20 µM. Mannose-6-phosphate isomerase (Homo sapiens), P34949. hit rate 0.34% among 190,000;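 active = activation factor of 2 or more at 20 µM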
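Test system – human PMI in coupled enzyme assay · Timing – 20 min incubation at room temperature · Detection – Diaphorase-driven resazurin-to-resorufin fluorescence, excitation 544, emission 590 nm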
Diaphorase act = compounds boosting diaphorase resazurin reduction – biochemical, uHTS, resorufin fluorescence, counter-screen for diaphorase-coupled primary assays, primary screen; hit rate 0.005% among 190,000; Diaphorase/resazurin coupled assay, 16 min; stronger effect = higher value; 1 = vehicle wells, 0 = NADH-free wells; activation factor at 20 µM;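 active = diaphorase activity raised at least twofold by the compound at 20 µM; inactive = activation factor below 2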
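Assay system: Purified diaphorase enzyme from Clostridium kluyveri | Amount: Enzyme 0.07 U/mL final | Dosing: Compound 20 µM once, DMSO 1% | Timing: 16 min reaction at room temperature | Detection: Fluorescence, excitation 544 nm and emission 590 nm | Evaluation: Higher resorufin formation from activation or reduction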
WT yeast gro inh = growth inhibition of WT strain, primary screen, mitochondrial fusion inhibitor project, WT and mutant strains, chemical genetic; hit rate 2.1% among 190,000; inhibition, % at 10 µM; mitochondrial fusion phenotypic screen; in the data active = inhibition above about 58%; tested in S. cerevisiae
* hit, by the source's call; / = no result shown. An excerpt weighted towards active compounds, which were near 10% of everything screened.

SMILES	L major viab	PMI act	PMI act hi M6P	Diaphorase act	WT yeast gro inh
COc1ccc(/C=C/C(=O)c2ccccc2)cc1COc1ccccc1F	62*	0.9	1.1	1.1	43
CCN(CC)S(=O)(=O)c1ccc(Cl)c(C(=O)OC)c1	61*	0.9	0.9	0.9	-9
CCC(=O)NCc1c(C)c(C)n(Cc2ccccc2)c1-n1cccc1	28	1	1	0.9	6
COc1ccc(NC(=O)NC23CC4(C)CC(C)(CC(C)(C4)C2)C3)cc1OC	45	0.8	0.9	0.9	25
COc1cccc(-n2c(CN3CCN(c4cccc(C)c4)C(C)C3)nc3ccc([N+](=O)[O-])cc3c2=O)c1 (stereo not given)	66*	0.8	1	0.9	9
COc1ccc(/C=N/Nc2nccnc2Cl)c(OC)c1	-3	1	1	0.9	0
O=C(N/N=C/c1ccc(Cl)cc1)c1cc(-c2cccnc2)nc2ccccc12	98*	1.3	1.2	1.2	8
Cc1ccc(NC(=S)N2CCCC(c3nc4ccc(C)cc4[nH]3)C2)c(C)c1 (stereo not given)	62*	0.9	0.9	1	5
CC(=O)N1CCN(c2ccc(C(N)=O)cc2[N+](=O)[O-])CC1	-8	1.1	1.1	1	-13
COc1ccc(NS(=O)(=O)c2cc(NC(=O)c3cccs3)ccc2N2CCCC2)cc1	34	1.2	1.3	0.8	27
CCOC(=O)C1=C(O)/C(=C\c2ccc(CNS(=O)(=O)c3ccc(Br)cc3)o2)N=C1C	66*	1.3	1.4	0.5	-21
Cc1sc2ncnc(Sc3ccccc3C(=O)O)c2c1C	0	1.3	1.4	1	3
O=C(COc1cccc2ccccc12)NNC(=O)CSCCO	57*	1	0.7	1	-9
COCC(C)n1c(SCC(=O)N2CCc3ccccc3C2)nc2ccccc2c1=O (stereo not given)	91*	1.1	1.1	0.9	0
Cc1cc(C)c(C#N)c(SCC(=O)c2ccc(Cl)cc2Cl)n1	100*	0.9	1	0.8	17
Cc1ccc(S(=O)(=O)NC(=O)NN2CCCCCC2)cc1	-6	1.7	2*	1	1
O=C(NCc1ccco1)c1nn2c(C(F)(F)F)cc(-c3cccs3)nc2c1Br	100*	1.1	1.2	0.8	-9
O=C(N1CCCCC1)N1CCN(C(c2ccccc2)c2ccccc2)CC1	10	1	1.1	1	41
COC(=O)c1cc(=O)n(Cc2ccc3c(c2)OCO3)c(=Nc2ccc(F)c(Cl)c2)s1	100*	0.9	1	0.8	20
COCCOC(=O)C1=C(C)NC2=C(C(=O)CC(C)(C)C2)C1c1cccnc1 (stereo not given)	64*	0.9	0.9	0.9	54
CCOC(=O)Cc1csc(NC(=O)c2sc3nc4c(C)cc(C)cc4cc3c2N)n1	-3	1.5	1.9	0.7	-9
COc1ccc([N+](=O)[O-])cc1N(CC(O)CN1CCCCC1)S(=O)(=O)c1ccccc1 (stereo not given)	82*	0.8	0.9	0.8	-4
CCc1ccc(NC(=O)CSc2nc3cc(C(=O)OC)ccc3c(=O)n2Cc2ccco2)cc1	4	1.1	1.1	1	-14
O=C(C1=C[C@@H](c2ccc3c(c2)OCO3)C[C@@H](OCCCCO)O1)N1CCN(Cc2ccc3c(c2)OCO3)CC1	23	0.9	0.9	0.8	-3
CN(C)S(=O)(=O)c1cccc(C(=O)OCC(=O)N2c3ccccc3NC(=O)C2(C)C)c1	-3	1	1	0.8	9
SMILES	L major viab	PMI act	PMI act hi M6P	Diaphorase act	WT yeast gro inh
O=C(COc1ccc([N+](=O)[O-])cc1)N/N=C/c1ccccn1	2	0.8	0.8	0.9	-1
CC1CCN(CCCNC(=O)COc2cc(=O)n(C)c3ccccc23)CC1	4	1	1	1	-22
CC(O)CNCCCOc1ccc(Cl)cc1C(C)(C)C (stereo not given)	72*	0.9	1	0.9	32
O=C(CS(=O)(=O)Cc1ccccc1)N1CCN(Cc2ccc3c(c2)OCO3)CC1	69*	0.9	1	1	10
Cc1cccn2c(=O)c(/C=C(\C#N)S(=O)(=O)c3ccccc3)c(Oc3ccc(Cl)cc3)nc12	47	0.9	0.9	0.9	60*
O=C(Cn1nnc(-c2ccccc2Cl)n1)N1CCN(S(=O)(=O)c2ccc(Cl)cc2)CC1	99*	0.9	0.9	0.8	22
CCNC(=S)Nc1cc(OCC)c(N2CCOCC2)cc1OCC	64*	0.8	0.4	0.7	-10
CCN1C=C(Cc2cccs2)C2=C(C1)C(c1cccs1)C(C#N)=C(N)O2 (stereo not given)	55*	0.8	0.6	0.7	4
O=C(CSc1nnc(-c2ccncc2)o1)N1CCc2ccccc2C1	-6	1	0.9	0.8	-12
C/C(O)=c1/cnc2nc3ccccc3n2c1=O	-8	1.2	1.1	1.1	-9
O=C(Nc1ccc(Cl)c(Cl)c1)OCc1cccnc1	3	0.8	0.8	0.8	79*
O=[N+]([O-])c1ccc(NCCNS(=O)(=O)c2ccccc2)cc1	-1	1.6	1	0.9	-6
Cc1ccc(S(=O)(=O)N(C)CC(=O)OCC(=O)c2c(N)n(C)c(=O)n(C)c2=O)cc1	-5	0.9	0.9	0.9	0
Cc1ccc2c(c1)cc(CN(Cc1cccnc1)C(=O)NCc1ccccc1)c1nnnn12	100*	0.9	0.9	0.9	-9
COc1cccc(CN(CC2CCCO2)S(=O)(=O)c2ccc(-n3cnnn3)c(OC)c2)c1 (stereo not given)	5	0.9	0.9	0.9	-1
OCC1(CCCc2ccccc2)CCN(C2CCSCC2)CC1	84*	0.9	0.9	0.9	4
CCCn1c(SCC(=O)OCC)nc(C(F)(F)F)cc1=O	2	1.1	1	0.9	-4
COc1ccc(N=N/C(=C\O)C(=O)c2cccs2)cc1	69*	1	1	0.9	7
Nc1ccccc1N=Cc1ccc(-c2cccc(Cl)c2)o1	46	1.2	1.1	1	51
COc1ccccc1-c1cc(C(F)(F)F)nc(S(=O)(=O)CCCC(=O)NC(C)C)n1	89*	1	0.9	0.9	8
O=[N+]([O-])c1ccc(Nc2nc(NCCO)nc(N3CCCC3)n2)cc1	45	1.1	1	1	3
Cc1ccc(C(=O)NCC(=O)OCC(=O)NCC(F)(F)F)cc1	0	1	1	0.9	-3
CC(=O)N1CCc2cc(S(=O)(=O)NCCC3=CCCCC3)ccc21	-6	/	/	/	/
CC1(C)CC(=O)C2=C(C1)N(c1ccccc1)C(=O)C2(O)C(F)(F)F (stereo not given)	49	1.1	1.1	0.9	-11
NCC(O)(c1ccc(Cl)cc1)c1ccc(Cl)cc1	94*	0.9	0.9	1	-2
